Measurements reported in ChEMBL document CHEMBL1129059, “Antitumor properties of some 2-[(dimethylamino)methyl]phenylgold(III) complexes” (J Med Chem, 1996).
“And” between values parts separate entries of the source, which are not always exact repeats. Identical values can stand only once.

Tests used:
[1] = test system: SW-620; assay: Compound was tested for in vitro growth inhibition of primary panel tumor cell line SW620; assay type: functional, cell-based, Homo sapiens
How it was run: (§1)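 Primary-panel lines kept in L15, RPMI 1640 plus pyruvate, or MEM, each with 10% FBS. Cells were seeded at 5×10^4–10^5 cells/mL, preincubated 24 h, then exposed 4 h to 0–200 μg/mL from a 2 mg/mL stock in 10% DMA/PBS. After washout and 72 h further growth, cells were read by SRB. IC50 was the concentration giving 50% survival versus untreated controls.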

[2] = test system: A2780; assay: Compound was tested for in vitro growth inhibition of Ovarian carcinoma cell line panel A2780-R; assay type: functional, cell-based, Homo sapiens
How it was run: (§2)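 Ovarian lines grown as monolayers in DMEM with 10% FBS, insulin, hydrocortisone and L-glutamine under 6% CO2. Cells were seeded at 3–5 × 10³/well and left to attach overnight. Compounds were freshly dissolved in DMA or water and applied for 96 h in quadruplicate wells. Growth was measured by SRB and reported as IC50.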

[3] = test system: SK-OV-3; assay: Compound was tested for in vitro growth inhibition of Ovarian carcinoma cell line panel SK-OV-3; assay type: functional, cell-based, Homo sapiens; how it was run: as §2
[4] = Solubility at 25 degrees Celsius in 1-Octanol; assay type: physicochemical
How it was run: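 A sample was tumbled in 1-octanol at 25 °C for 24 h and filtered. An aliquot was evaporated and the residue taken up in dilute aqua regia. Gold content was determined as for the aqueous samples, with indium as internal standard.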

[5] = test system: HT-1376; assay: Compound was tested for in vitro growth inhibition of primary panel tumor cell line HT1376; assay type: functional, cell-based, Homo sapiens; how it was run: as §1
[6] = test system: ZR-75-1; assay: Compound was tested for in vitro growth inhibition of primary panel tumor cell line ZR-75-1; assay type: functional, cell-based, Homo sapiens; how it was run: as §1
[7] = Solubility at 25 degrees Celsius in water; assay type: physicochemical; conditions: buffer
How it was run: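 5–10 mg sample was tumbled in 5.0 mL water at 25 °C for 24 h and filtered. The solution was diluted as needed and gold was quantified with 1 ppm indium as internal standard.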

[8] = test system: CH1; assay: Compound was tested for in vitro growth inhibition of Ovarian carcinoma cell line panel CH1-R; assay type: functional, cell-based; how it was run: as §2
[9] = test system: SW 1116; assay: Compound was tested for in vitro growth inhibition of primary panel tumor cell line SW1116; assay type: functional, cell-based, Homo sapiens; how it was run: as §1
[10] = test system: HT-29; assay: Compound was tested for in vitro growth inhibition of primary panel tumor cell line HT-29/219; assay type: functional, cell-based, Homo sapiens; how it was run: as §1
[11] = test system: A2780; assay: Compound was tested for in vitro growth inhibition of Ovarian carcinoma cell line panel A2780; assay type: functional, cell-based, Homo sapiens; how it was run: as §2
[12] = test system: HX62 cell line; assay: Compound was tested for in vitro growth inhibition of Ovarian carcinoma cell line panel HX62; assay type: functional, cell-based, Homo sapiens; how it was run: as §2
[13] = test system: CH1; assay: Compound was tested for in vitro growth inhibition of Ovarian carcinoma cell line panel CH1; assay type: functional, cell-based; how it was run: as §2
[14] = test system: SK-OV-3; assay: Compound was tested for in vitro growth inhibition of primary panel tumor cell line SK-OV-3; assay type: functional, cell-based, Homo sapiens; how it was run: as §1
[15] = test system: SK-OV-3; assay: Compound was tested for in vitro growth inhibition of primary panel tumor cell lines SK-OV-3; assay type: functional, cell-based, Homo sapiens; how it was run: as §1
[16] = test system: SW-620; assay: Compound was tested for in vitro growth inhibition of primary panel tumor cell lines SW620; assay type: functional, cell-based, Homo sapiens; how it was run: as §1
[17] = Range is evaluated. (Highest IC50/Lowest IC50); assay type: functional
[18] = Range is evaluated.; assay type: functional
[19] = test system: Mus musculus; assay: Compound was evaluated for antitumor activity (T/C) in HT1376 carcinoma Xenograft, at a dosage 8.75 mg/kg on day 21; assay type: functional, organism-based; set-up: dose 8.75 mg/kg
How it was run: (§3)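 Nude mice carrying subcutaneous flank HT1376 fragments; treatment began once tumors were established and palpable, randomized into groups of 6 treated and 10 control mice. Dosing was ip as a suspension in 0.5% carboxymethylcellulose in 0.9% saline on days 0, 7, 14 and 21, at the MTD and two 2-fold dilutions. Tumors were measured on days 0-28. RTV = 100(mean volume at assessment)/(mean start volume); T/C = treated RTV/control RTV.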

[20] = test system: Mus musculus; assay: Compound was evaluated for antitumor activity (T/C) in HT1376 carcinoma Xenograft, at a dosage 17.5 mg/kg on day 7; assay type: functional, organism-based; set-up: dose 17.5 mg/kg
How it was run: (§4)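 Subcutaneous HT1376 xenografts in nude mice, 6 per treated group and 10 controls. Intraperitoneal dosing as suspensions in 0.5% carboxymethylcellulose/0.9% saline on days 0, 7, 14, 21; tumors measured weekly to day 28. T/C = RTV of treated group / RTV of untreated control group; significance by t-test at the 5% level.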

[21] = test system: Mus musculus; assay: Compound was evaluated for antitumor activity (T/C) in HT1376 carcinoma Xenograft, at a dosage 8.75 mg/kg on day 28; assay type: functional, organism-based; set-up: dose 8.75 mg/kg; how it was run: as §3
[22] = test system: Mus musculus; assay: Compound was evaluated for antitumor activity (RTV) in HT1376 carcinoma Xenograft, at a dosage 8.75 mg/kg on day 7; assay type: functional, organism-based; set-up: dose 8.75 mg/kg
How it was run: (§5)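 HT1376 tumor fragments implanted subcutaneously in nude mice flanks; mice with established palpable tumors randomized into groups of 6 (controls 10). Compounds given intraperitoneally as suspensions in 0.5% carboxymethylcellulose in 0.9% saline, on days 0, 7, 14 and 21. Tumor dimensions on days 0, 7, 14, 21, 28. RTV = 100(mean tumor volume at assessment)/(mean start volume).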

[23] = test system: Mus musculus; assay: Compound was evaluated for antitumor activity (RTV) in HT1376 carcinoma Xenograft, at a dosage 17.5 mg/kg on day 28; assay type: functional, organism-based; set-up: dose 17.5 mg/kg; how it was run: as §5
[24] = test system: Mus musculus; assay: Compound was evaluated for antitumor activity (T/C) in HT1376 carcinoma Xenograft, at a dosage 17.5 mg/kg on day 28; assay type: functional, organism-based; set-up: dose 17.5 mg/kg; how it was run: as §4
[25] = test system: Mus musculus; assay: Compound was evaluated for antitumor activity (RTV) in HT1376 carcinoma Xenograft, at a dosage 35 mg/kg on day 28; assay type: functional, organism-based; set-up: dose 35 mg/kg; how it was run: as §5
[26] = test system: Mus musculus; assay: Compound was evaluated for antitumor activity (T/C) in HT1376 carcinoma Xenograft, at a dosage 8.75 mg/kg on day 7; assay type: functional, organism-based; set-up: dose 8.75 mg/kg; how it was run: as §3
[27] = test system: Mus musculus; assay: Compound was evaluated for antitumor activity (RTV) in HT1376 carcinoma Xenograft, at a dosage 17.5 mg/kg on day 7; assay type: functional, organism-based; set-up: dose 17.5 mg/kg; how it was run: as §5
[28] = test system: Mus musculus; assay: Compound was evaluated for antitumor activity (RTV) in HT1376 carcinoma Xenograft, at a dosage 35 mg/kg on day 21; assay type: functional, organism-based; set-up: dose 35 mg/kg; how it was run: as §5
[29] = test system: Mus musculus; assay: Compound was evaluated for antitumor activity (RTV) in HT1376 carcinoma Xenograft, at a dosage 35 mg/kg on day 7; assay type: functional, organism-based; set-up: dose 35 mg/kg; how it was run: as §5
[30] = test system: Mus musculus; assay: Compound was evaluated for antitumor activity (RTV) in HT1376 carcinoma Xenograft, at a dosage 17.5 mg/kg on day 14; assay type: functional, organism-based; set-up: dose 17.5 mg/kg; how it was run: as §5
[31] = test system: Mus musculus; assay: Compound was evaluated for antitumor activity (T/C) in HT1376 carcinoma Xenograft, at a dosage 35 mg/kg on day 28; assay type: functional, organism-based; set-up: dose 35 mg/kg; how it was run: as §3
[32] = test system: Mus musculus; assay: Compound was evaluated for antitumor activity (T/C) in HT1376 carcinoma Xenograft, at a dosage 17.5 mg/kg on day 14; assay type: functional, organism-based; set-up: dose 17.5 mg/kg; how it was run: as §4
[33] = test system: Mus musculus; assay: Compound was evaluated for antitumor activity (T/C) in HT1376 carcinoma Xenograft, at a dosage 35 mg/kg on day 7; assay type: functional, organism-based; set-up: dose 35 mg/kg; how it was run: as §3
[34] = test system: Mus musculus; assay: Compound was evaluated for antitumor activity (RTV) in HT1376 carcinoma Xenograft, at a dosage 8.75 mg/kg on day 21; assay type: functional, organism-based; set-up: dose 8.75 mg/kg; how it was run: as §5
[35] = test system: Mus musculus; assay: Compound was evaluated for antitumor activity (T/C) in HT1376 carcinoma Xenograft, at a dosage 17.5 mg/kg on day 21; assay type: functional, organism-based; set-up: dose 17.5 mg/kg; how it was run: as §4
[36] = test system: Mus musculus; assay: Compound was evaluated for antitumor activity (T/C) in HT1376 carcinoma Xenograft, at a dosage 8.75 mg/kg on day 14; assay type: functional, organism-based; set-up: dose 8.75 mg/kg; how it was run: as §3
[37] = test system: Mus musculus; assay: Compound was evaluated for antitumor activity (T/C) in HT1376 carcinoma Xenograft, at a dosage 35 mg/kg on day 14; assay type: functional, organism-based; set-up: dose 35 mg/kg; how it was run: as §3
[38] = test system: Mus musculus; assay: Compound was evaluated for antitumor activity (RTV) in HT1376 carcinoma Xenograft, at a dosage 17.5 mg/kg on day 21; assay type: functional, organism-based; set-up: dose 17.5 mg/kg; how it was run: as §5
[39] = test system: Mus musculus; assay: Compound was evaluated for antitumor activity (T/C) in HT1376 carcinoma Xenograft, at a dosage 35 mg/kg on day 21; assay type: functional, organism-based; set-up: dose 35 mg/kg; how it was run: as §3
[40] = test system: Mus musculus; assay: Compound was evaluated for antitumor activity (RTV) in HT1376 carcinoma Xenograft, at a dosage 35 mg/kg on day 14; assay type: functional, organism-based; set-up: dose 35 mg/kg; how it was run: as §5
[41] = test system: Mus musculus; assay: Compound was evaluated for antitumor activity (RTV) in HT1376 carcinoma Xenograft, at a dosage 8.75 mg/kg on day 14; assay type: functional, organism-based; set-up: dose 8.75 mg/kg; how it was run: as §5
[42] = test system: Mus musculus; assay: Compound was evaluated for antitumor activity (RTV) in HT1376 carcinoma Xenograft, at a dosage 8.75 mg/kg on day 28; assay type: functional, organism-based; set-up: dose 8.75 mg/kg; how it was run: as §5

## Bis(thiocyanato)[2-(dimethylamino)methyl]phenyl-C,N]gold-(III)
[1]
  IC50: 51 µM
[2]
  IC50: 26 µM
[3]
  IC50: 39 µM
[4]
  Solubility: 0.78 mM
[5]
  IC50: 6.7 µM
[6]
  IC50: 34 µM
[7]
  Solubility: 0.13 mM
[8]
  IC50: 11 µM
[9]
  IC50: 47 µM
[10]
  IC50: 25 µM
[11]
  IC50: 2 µM
[12]
  IC50: 31 µM
[13]
  IC50: 10 µM
[14]
  IC50: 20 µM

## Acetato[2-(dimethylamino)methyl]phenyl-C,N]gold-(III)
[2]
  IC50: 35 µM
[3]
  IC50: 107 µM
[15]
  IC50: 13 µM
[4]
  Solubility: > 5.28 mM
[5]
  IC50: 13 µM
[6]
  IC50: 45 µM
[7]
  Solubility: > 5.23 mM
[8]
  IC50: 12 µM
[9]
  IC50: 238 µM
[16]
  IC50: 281 µM
[10]
  IC50: 67 µM
[11]
  IC50: 3.5 µM
[12]
  IC50: 34 µM
[13]
  IC50: 11 µM

## Oxalato[2-(dimethylamino)methyl]phenyl-C,N]gold-(III) Hemihydrate [listing 1 of 2 here]
[17]
  Range: 21.5
[18]
  Range: 11.4

## Malonato[2-(dimethylamino)methyl]phenyl-C,N]gold-(III)
[19]
  T/C: 1.06
[20]
  T/C: 1.01
[21]
  T/C: 1.17
[22]
  RTV: 264
[23]
  RTV: 802
[24]
  T/C: 0.76
[25]
  RTV: 816
[26]
  T/C: 1
[27]
  RTV: 266
[28]
  RTV: 488
[29]
  RTV: 210
[30]
  RTV: 451
[17]
  Range: 7.3 and 11.1
[31]
  T/C: 0.77
[32]
  T/C: 0.88
[33]
  T/C: 0.8
[34]
  RTV: 894
[35]
  T/C: 0.83
[36]
  T/C: 1
[37]
  T/C: 0.57
[38]
  RTV: 699
[39]
  T/C: 0.58
[40]
  RTV: 292
[41]
  RTV: 513
[42]
  RTV: 1230

## Oxalato[2-(dimethylamino)methyl]phenyl-C,N]gold-(III) Hemihydrate [listing 2 of 2 here]
[1]
  IC50: 205 µM
[2]
  IC50: 35 µM
[3]
  IC50: 42 µM
[15]
  IC50: 10 µM
[4]
  Solubility: 0.17 mM
[5]
  IC50: 10 µM
[6]
  IC50: 41 µM
[7]
  Solubility: 0.43 mM
[8]
  IC50: 13 µM
[9]
  IC50: 215 µM
[10]
  IC50: 19 µM
[11]
  IC50: 3.7 µM
[12]
  IC50: 30 µM
[13]
  IC50: 11 µM
